Among the data in ChEMBL document CHEMBL1157184, “Hymenoic acid, a novel specific inhibitor of human DNA polymerase lambda from a fungus of Hymenochaetaceae sp” (Bioorg Med Chem, 2008) are Activity values, retold here.

Test [1] addresses T1, DNA polymerase alpha subunit B (Bos taurus) (UniProt Q58D13).
T1 sequence (whole entry): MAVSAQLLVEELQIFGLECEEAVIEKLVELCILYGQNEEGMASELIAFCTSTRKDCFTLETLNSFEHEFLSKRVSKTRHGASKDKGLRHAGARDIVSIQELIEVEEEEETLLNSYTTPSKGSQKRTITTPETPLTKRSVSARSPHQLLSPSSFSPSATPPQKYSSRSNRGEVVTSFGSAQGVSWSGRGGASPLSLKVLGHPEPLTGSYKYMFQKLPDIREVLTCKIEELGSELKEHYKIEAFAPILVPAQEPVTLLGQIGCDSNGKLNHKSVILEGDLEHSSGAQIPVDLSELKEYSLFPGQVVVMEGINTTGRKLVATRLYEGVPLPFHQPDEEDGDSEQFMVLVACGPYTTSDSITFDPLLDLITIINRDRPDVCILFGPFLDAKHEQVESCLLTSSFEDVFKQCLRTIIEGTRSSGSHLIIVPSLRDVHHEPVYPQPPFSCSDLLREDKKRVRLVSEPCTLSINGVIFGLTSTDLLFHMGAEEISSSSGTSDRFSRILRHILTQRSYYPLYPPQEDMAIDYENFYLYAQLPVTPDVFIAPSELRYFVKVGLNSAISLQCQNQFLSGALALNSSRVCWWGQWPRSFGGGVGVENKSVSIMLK
In words: Inhibition of calf DNA polymerase alpha at 200 uM. The method in brief: (§1)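 Compound dissolved in DMSO and sonicated 30 s, then held with each polymerase (final 0.05 U) in 50 mM Tris-HCl pH 7.5, 1 mM DTT, 50% glycerol, 0.1 mM EDTA at 0 °C for 10 min. Reaction with poly(dA)/oligo(dT)12-18 and dTTP ran 60 min at 37 °C (Taq at 74 °C). Activity relative to no-compound control; means ± SEM, four independent experiments.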

Test [2] has as its target DNA polymerase beta (Rattus norvegicus) (UniProt P06766). The experiment in a line: Inhibition of rat DNA polymerase beta at 200 uM. Put shortly:
as §1

For test [3], the species on record is Homo sapiens. In words: Inhibition of human DNA polymerase gamma at 200 uM. Put shortly:
as §1

For test [4], the species on record is Homo sapiens. In words: Inhibition of human DNA polymerase epsilon at 200 uM. Put shortly: as §1
Test [5] has as its target T2, DNA polymerase iota (Homo sapiens) (UniProt Q9UNA4).
T2 sequence (whole entry): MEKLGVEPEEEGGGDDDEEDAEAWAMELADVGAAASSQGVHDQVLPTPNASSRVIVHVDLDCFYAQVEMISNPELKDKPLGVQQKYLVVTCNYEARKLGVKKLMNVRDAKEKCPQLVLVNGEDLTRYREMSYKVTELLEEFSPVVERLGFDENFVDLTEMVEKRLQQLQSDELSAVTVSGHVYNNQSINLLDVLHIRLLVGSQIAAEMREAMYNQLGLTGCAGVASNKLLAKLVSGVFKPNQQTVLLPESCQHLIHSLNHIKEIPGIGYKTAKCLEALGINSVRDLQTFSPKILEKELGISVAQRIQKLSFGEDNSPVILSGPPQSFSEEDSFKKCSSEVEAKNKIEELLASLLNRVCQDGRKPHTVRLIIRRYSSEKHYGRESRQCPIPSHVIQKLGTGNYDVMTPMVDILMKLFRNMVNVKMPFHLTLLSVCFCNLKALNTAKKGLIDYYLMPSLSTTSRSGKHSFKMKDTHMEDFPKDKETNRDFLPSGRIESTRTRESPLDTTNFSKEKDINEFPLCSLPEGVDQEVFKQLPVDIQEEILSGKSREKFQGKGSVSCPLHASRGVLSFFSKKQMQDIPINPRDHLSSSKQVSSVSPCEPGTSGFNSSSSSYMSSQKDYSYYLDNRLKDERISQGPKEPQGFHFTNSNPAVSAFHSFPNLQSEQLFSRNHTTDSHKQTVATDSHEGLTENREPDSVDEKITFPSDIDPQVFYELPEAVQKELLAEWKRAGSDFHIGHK
In words: Inhibition of human DNA polymerase iota at 200 uM. Put shortly: as §1

Test [6] has as its target T3, DNA polymerase kappa (Homo sapiens) (UniProt Q9UBT6).
T3 sequence (whole entry): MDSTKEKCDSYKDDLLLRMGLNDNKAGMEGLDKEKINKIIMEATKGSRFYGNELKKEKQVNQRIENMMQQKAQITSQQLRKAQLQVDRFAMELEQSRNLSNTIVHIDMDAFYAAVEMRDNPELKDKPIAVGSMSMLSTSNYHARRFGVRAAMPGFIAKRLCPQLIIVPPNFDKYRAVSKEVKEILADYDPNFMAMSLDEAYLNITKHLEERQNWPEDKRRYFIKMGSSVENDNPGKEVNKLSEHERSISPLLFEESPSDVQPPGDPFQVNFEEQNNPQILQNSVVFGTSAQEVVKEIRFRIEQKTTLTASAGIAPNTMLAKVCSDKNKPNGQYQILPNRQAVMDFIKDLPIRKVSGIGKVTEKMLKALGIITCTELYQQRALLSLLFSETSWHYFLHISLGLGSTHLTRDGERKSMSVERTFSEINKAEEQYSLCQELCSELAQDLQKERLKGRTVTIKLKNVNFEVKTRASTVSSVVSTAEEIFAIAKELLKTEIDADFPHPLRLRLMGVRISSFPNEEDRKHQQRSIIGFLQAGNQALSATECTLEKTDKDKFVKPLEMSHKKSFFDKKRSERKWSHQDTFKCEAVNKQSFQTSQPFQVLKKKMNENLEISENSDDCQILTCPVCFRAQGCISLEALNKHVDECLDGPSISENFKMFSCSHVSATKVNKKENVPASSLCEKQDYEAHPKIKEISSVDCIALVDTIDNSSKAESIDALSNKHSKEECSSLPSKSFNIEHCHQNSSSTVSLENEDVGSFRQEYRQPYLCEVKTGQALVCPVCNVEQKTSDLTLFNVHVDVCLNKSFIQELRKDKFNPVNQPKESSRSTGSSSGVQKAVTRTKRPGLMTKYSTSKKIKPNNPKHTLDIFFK
In words: Inhibition of human DNA polymerase kappa at 200 uM. The method in brief:
as §1

The next test deals with Oryza sativa. The experiment in a line: Inhibition of rice DNA polymerase lambda at 200 uM. Put shortly:
as §1

The next test concerns Oncorhynchus masou. In words: Inhibition of fish DNA polymerase delta at 200 uM. The method in brief: as §1
In another test the test system is Drosophila melanogaster. In words: Inhibition of fruit fly DNA polymerase beta at 200 uM. Put shortly: as §1
A further test deals with Escherichia coli. The experiment in a line: Inhibition of Escherichia coli DNA polymerase I Klenow fragment at 200 uM. Put shortly:
as §1

Test [7] concerns the target DNA polymerase I, thermostable (Thermus aquaticus) (UniProt P19821). The experiment in a line: Inhibition of Taq polymerase at 200 uM. Put shortly: as §1
In test [8] the target is T1, DNA polymerase alpha subunit B (Bos taurus). In words: Inhibition of primase activity of calf polymerase alpha at 200 uM.
The test system of test [9] is Human immunodeficiency virus. The experiment in a line: Inhibition of HIV reverse transcriptase at 200 uM.
Test [10] is filed under the species Homo sapiens. The experiment in a line: Inhibition of human topoisomerase type 2 at 200 uM. Put shortly: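 Each enzyme (0.05 U) was incubated with 200 μM compound. Activity was expressed as a percentage of the activity without compound (100%). Means ± SEM of four independent experiments.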
The subject of test [11] is T7 RNA polymerase (Bacteriophage T7). In words: Inhibition of T7 RNA polymerase at 200 uM.

The source made the active and inactive calls. The rule behind the calls is not given here.

Sequence of DNA polymerase I, thermostable (Thermus aquaticus) (P19821 whole entry): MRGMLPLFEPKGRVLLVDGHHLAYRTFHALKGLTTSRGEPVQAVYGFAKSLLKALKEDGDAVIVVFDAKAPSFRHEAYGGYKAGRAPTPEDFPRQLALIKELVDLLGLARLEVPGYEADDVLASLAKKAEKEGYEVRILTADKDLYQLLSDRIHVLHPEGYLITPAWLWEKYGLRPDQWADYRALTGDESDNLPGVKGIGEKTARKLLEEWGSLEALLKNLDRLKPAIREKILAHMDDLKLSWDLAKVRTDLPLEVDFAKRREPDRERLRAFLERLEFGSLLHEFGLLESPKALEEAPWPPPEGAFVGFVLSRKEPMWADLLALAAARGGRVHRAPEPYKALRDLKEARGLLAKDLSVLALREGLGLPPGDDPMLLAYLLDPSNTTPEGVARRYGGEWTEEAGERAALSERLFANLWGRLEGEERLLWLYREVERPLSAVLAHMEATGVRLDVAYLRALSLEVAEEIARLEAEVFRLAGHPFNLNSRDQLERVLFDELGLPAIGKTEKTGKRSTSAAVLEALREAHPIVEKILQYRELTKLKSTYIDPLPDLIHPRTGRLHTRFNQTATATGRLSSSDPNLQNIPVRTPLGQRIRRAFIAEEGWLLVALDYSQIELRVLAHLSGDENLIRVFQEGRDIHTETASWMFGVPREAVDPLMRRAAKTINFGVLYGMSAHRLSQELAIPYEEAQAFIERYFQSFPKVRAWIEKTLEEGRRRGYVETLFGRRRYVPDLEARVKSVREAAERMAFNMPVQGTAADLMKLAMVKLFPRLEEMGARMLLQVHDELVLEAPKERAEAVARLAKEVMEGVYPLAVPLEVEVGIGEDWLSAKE

As to `C/C(=C\CC[C@H](C)C(=O)O)[C@H]1CC[C@H](C(=O)O)CC1`, the outcome (in [1]; in [2]; in the test listed under Homo sapiens [3]; in the test listed under Homo sapiens [4]; in test [5]; in test [6]) was inactive. For the same molecule, the outcome (in the test with Oncorhynchus masou; in the test with Drosophila melanogaster; in the test on Escherichia coli; in [7]; in [8]; in test [9]) was inactive. In addition, the result (in the test filed under Homo sapiens [10]; in test [11]) was inactive. Also, the outcome in the test on Oryza sativa was Active.
